Results from different studies.
Each line is one published result; the experiments were not run side by side.
Target: Myotonin-protein kinase (DMPK, Homo sapiens, UniProt Q09013)
Residues used in one study (Q09013 1-629): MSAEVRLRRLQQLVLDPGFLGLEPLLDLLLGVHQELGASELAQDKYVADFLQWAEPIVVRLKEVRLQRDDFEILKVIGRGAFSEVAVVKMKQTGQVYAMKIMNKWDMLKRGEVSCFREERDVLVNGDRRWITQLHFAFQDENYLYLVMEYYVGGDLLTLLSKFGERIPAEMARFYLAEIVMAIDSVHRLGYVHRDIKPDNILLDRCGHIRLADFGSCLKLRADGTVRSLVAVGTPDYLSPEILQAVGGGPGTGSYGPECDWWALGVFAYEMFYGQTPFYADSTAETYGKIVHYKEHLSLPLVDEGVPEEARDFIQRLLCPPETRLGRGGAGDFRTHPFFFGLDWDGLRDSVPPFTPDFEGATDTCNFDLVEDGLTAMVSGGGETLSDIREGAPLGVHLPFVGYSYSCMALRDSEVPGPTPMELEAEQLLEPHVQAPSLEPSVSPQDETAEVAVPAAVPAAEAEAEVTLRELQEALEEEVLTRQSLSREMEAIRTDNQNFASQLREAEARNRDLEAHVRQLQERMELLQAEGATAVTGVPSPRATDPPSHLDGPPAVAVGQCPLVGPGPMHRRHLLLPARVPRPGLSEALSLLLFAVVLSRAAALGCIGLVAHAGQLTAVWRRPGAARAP

| Structure (SMILES) | effect on | mode | technique | tested at | endpoint | value |
| --- | --- | --- | --- | --- | --- | --- |
| CN(C)c1ncnc(-c2ccc3nc(Nc4cc(CN5CCN(C(=O)CC(F)(F)F)CC5)ccn4)[nH]c3c2)c1Cl | cell-free assay | – | competition with immobilised ligand | 1 µM | remaining binding | 91% |
| Cn1c2c(Cl)c(Cl)ccc2c2cc(N)[nH]c(=O)c21 | thermal stability | – | DSF | 10 µM | ΔTm | 0.1 °C |
| CC(C)(O)[C@H]1CC[C@H](Nc2ccc3ncc(-c4cccc(C(F)(F)F)c4)n3n2)CC1 | enzyme activity | inhibitor | – | 1 µM | remaining activity | 97.5% |
| CS(=O)(=O)c1cc(C2(NC(=O)c3cncc4c3cnn4-c3ccc(F)cc3)CC2)ccn1 | cell-free assay | – | competition with immobilised ligand | 1 µM | remaining binding | 99% |
| Nc1ncnc2occ(-c3ccc(NC(=O)Nc4cc(C(F)(F)F)ccc4F)cc3)c12 | cell-free assay | inhibitor | – | 20 µM | remaining signal | 73% |
| CO[C@H]1CC[C@H](CNc2ccc(S(=O)(=O)NC(=O)c3ccc(N4CCN(CC5=C(c6ccc(Cl)cc6)CC(C)(C)CC5)CC4)cc3Oc3cnc4[nH]ccc4c3)cc2[N+](=O)[O-])CC1 | cell-free assay | – | competition with immobilised ligand | 1 µM | remaining binding | 91% |
| CCN(CC)CCNC(=O)c1c(C)[nH]c(/C=C2\C(=O)Nc3ccc(F)cc32)c1C | enzyme activity | inhibitor | – | 10 µM | inhibition | -5% |
| CCN(CC)c1ccc(C2=NNC(=O)CC2C)cc1[N+](=O)[O-] (stereo not shown) | enzyme activity | inhibitor | – | 10 µM | remaining activity | 91% |
| Cc1ccc(C(=O)Nc2ccc(CN3CCN(C)CC3)c(C(F)(F)F)c2)cc1C#Cc1cnc2cccnn12 | enzyme activity | inhibitor | – | 23.5 nM | remaining activity | 100% |
| COc1cc2c(Nc3ccc(Br)cc3F)ncnc2cc1OCC1CCN(C)CC1 | cell-free assay | – | – | 0.5 µM | remaining signal | 94.6% |
| Cc1nc(C2CCN(C(=O)c3ccc(OC(F)(F)F)cc3N)CC2)c2ncc(N3CCN(C)CC3)cc2n1 | cell-free assay | – | competition with immobilised ligand | 1 µM | remaining binding | 100% |
| O=C(Nc1cnn(-c2csc(C(=O)NC3COC3)c2)c1)Nc1c(F)cccc1Cl | enzyme activity | inhibitor | – | 5 µM | remaining activity | 110% |
| Cn1c2c(c3ccc(Cl)c(Cl)c31)C(C#N)C1(CCNCC1)NC2=O (racemic) | thermal stability | – | DSF | 10 µM | ΔTm | -0.3 °C |
| CC(C)(C)c1nc(-c2cccc(NS(=O)(=O)c3c(F)cccc3F)c2F)c(-c2ccnc(N)n2)s1 | enzyme activity | inhibitor | radiometric | 1 µM | remaining activity | 103% |
| Cc1ccc(Nc2nccc(N(C)c3ccc4c(C)n(C)nc4c3)n2)cc1S(N)(=O)=O | enzyme activity | inhibitor | – | 0.3 µM | inhibition | -15% |
| c1ccc(N2CCN(Cc3nc4ccccc4[nH]3)CC2)nc1 | binding | – | competition with immobilised ligand | 1 µM | remaining binding | 100% |
| CC1(C)NC(=O)c2[nH]c3c(Cl)c(Cl)ccc3c2C1C#N (stereo not shown) | thermal stability | – | DSF | 10 µM | ΔTm | 1 °C |
| CCOc1cc(-c2nncn2C)ccc1Nc1ncc2cc(C)nc(NCC(C)(C)C)c2n1 | cell-free assay | – | TR-FRET | 1 µM | inhibition | ≤ 15% |
| CN(c1ccnc(CNc2nc(Nc3ccc4c(c3)CC(=O)N4)ncc2C(F)(F)F)n1)S(C)(=O)=O | cell-free assay | – | competition with immobilised ligand | 1 µM | remaining binding | 23% |
| Cn1c2c(c3ccc(Cl)c(Cl)c31)C(C#N)C(C)(C)NC2=O (stereo not shown) | thermal stability | – | DSF | 10 µM | ΔTm | 0.4 °C |
| CNC(=O)c1cc(Oc2ccc(NC(=O)Nc3ccc(Cl)c(C(F)(F)F)c3)cc2)ccn1 | enzyme activity | inhibitor | – | 10 µM | inhibition | -16% |
| O=C1NC(=O)c2cc(Nc3ccc(F)cc3)c(Nc3ccc(F)cc3)cc21 | cell-free assay | – | – | 0.5 µM | remaining signal | 108% |
| CCCOc1ccc(OC)c(F)c1C(=O)c1ccc(C(=O)N[C@@H]2CNC[C@H]2NC(=O)c2ccc3[nH]ncc3c2)cc1 | enzyme activity | inhibitor | – | 10 µM | remaining activity | 93% |
| Cn1c2c(c3ccccc31)C(C#N)C(C)(C)NC2=O (stereo not shown) | thermal stability | – | DSF | 10 µM | ΔTm | -0.3 °C |
| CS(=O)(=O)NCC[C@H](NC(=O)c1cncc2c1cnn2-c1ccc(F)cc1)c1ccnc(S(C)(=O)=O)c1 | cell-free assay | – | competition with immobilised ligand | 1 µM | remaining binding | 100% |
| CCC1(CC)NC(=O)c2c(c3ccc(Cl)c(Cl)c3n2C)C1C#N (stereo not shown) | thermal stability | – | DSF | 10 µM | ΔTm | 0.2 °C |
| Cc1sc(C(=O)NC2COC2)cc1-n1cc(NC(=O)Nc2c(F)cccc2Cl)cn1 | enzyme activity | inhibitor | – | 10 µM | remaining activity | 95.2% |
| C[C@H](c1ccnc(Nc2nc3ccc(-c4cc(N(C)C)ncn4)cc3[nH]2)c1)N1CCN(C(=O)CC(F)(F)F)CC1 | cell-free assay | – | competition with immobilised ligand | 0.1 µM | remaining binding | 100% |
